{"data": "Measurements of several laboratories", "target": "Receptor tyrosine-protein kinase erbB-4 (ERBB4, Homo sapiens, UniProt Q15303)", "note": "Lines come from different studies, so protocols differ."}
{"SMILES": "CC(C)(C)c1cc(C=C(C#N)C#N)cc(Br)c1O", "observed": "enzyme activity", "mode": "inhibitor", "tested at": "0.5 µM", "quantity": "remaining activity", "result": "94%"}
{"SMILES": "C#Cc1n[nH]c2c(-c3cn([C@@H](C)c4ccccc4)c(=O)[nH]c3=O)cc(F)cc12", "observed": "enzyme activity", "mode": "inhibitor", "tested at": "0.1 µM", "quantity": "inhibition", "result": "-16.5%"}
{"SMILES": "Cn1cc(-c2cc(F)cc(N3CCn4c(cc5c4CCCC5)C3=O)c2CO)cc(Nc2ccc(N3CCN(C4COC4)CC3)cn2)c1=O", "observed": "enzyme activity", "mode": "inhibitor", "tested at": "0.1 µM", "quantity": "inhibition", "result": "8%"}
{"SMILES": "C#Cc1n[nH]c2c(-c3cn([C@@H](C)c4ccccn4)c(=O)[nH]c3=O)cc(F)cc12", "observed": "enzyme activity", "mode": "inhibitor", "tested at": "0.1 µM", "quantity": "inhibition", "result": "-15.6%"}
{"SMILES": "N#CC1(c2ccccn2)CCN(Cc2cc(C(=O)O)c(=O)n3ccccc23)CC1", "observed": "cell-free assay", "technique": "competition with immobilised ligand", "tested at": "1 µM", "quantity": "remaining binding", "result": "72%"}
{"SMILES": "Cc1nn(C)cc1-c1nc2c(N3CCN(Cc4ccc(Cl)cc4)CC3)c(Cl)cnc2[nH]1", "observed": "binding", "technique": "competition with immobilised ligand", "tested at": "1 µM", "quantity": "remaining binding", "result": "100%"}
{"SMILES": "Cn1cncc1[C@@](O)(COc1ccc(C#N)cc1-c1ccc(OC(F)(F)F)cc1)c1ccc(C#N)cc1", "observed": "cell-free assay", "technique": "competition with immobilised ligand", "tested at": "1 µM", "quantity": "remaining binding", "result": "100%"}
{"SMILES": "Cn1cc(-c2cccc(N3CCc4c(sc5c4CC(C)(C)C5)C3=O)c2CO)cc(Nc2ccncn2)c1=O", "observed": "enzyme activity", "mode": "inhibitor", "tested at": "1 µM", "quantity": "inhibition", "result": "0%"}
{"SMILES": "COc1cc(Nc2ncc(F)c(Nc3ccc4c(n3)NC(=O)C(C)(C)O4)n2)cc(OC)c1OC", "observed": "binding", "technique": "competition with immobilised ligand", "tested at": "10 µM", "quantity": "inhibition", "result": "89%"}
{"SMILES": "O=c1[nH]c2ccccc2n1C1CCN(Cc2ccc(-c3[nH]c4cc5ncnc5cc4nc3-c3ccccc3)cc2)CC1", "observed": "cell-free assay", "tested at": "0.5 µM", "quantity": "remaining signal", "result": "105%"}
{"SMILES": "Nc1ncc(-c2nc(N3CCOCC3)nc(N3CCOCC3)n2)c(C(F)F)n1", "observed": "binding", "technique": "competition with immobilised ligand", "tested at": "10 µM", "quantity": "remaining binding", "result": "60%"}
{"SMILES": "COc1ncccc1-c1cnn2ccc(N3CCN(C(=O)OC(C)C)CC3)nc12", "observed": "binding", "technique": "competition with immobilised ligand", "tested at": "1 µM", "quantity": "remaining binding", "result": "100%"}
